This is a sample that favours compounds with a hit; in the whole collection about 2.9% have one here.
Beta2AR agonist – activates human beta-2 adrenergic receptor causing internalization | actives 0.43% (n = 340,000) | Am2.2-beta2AR cells, FAP receptor internalization, flow cytometry | P07550 | AID 504454 | response, % (test concentration not listed);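 active = response above a set limit, near 3 SD of response in nonfluorescent compounds, cut at about 42% in these data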
MEKK2 WT-MEK5 – raises or lowers MEK5 binding to wildtype human MEKK2 PB1 domain; Q9Y2U5; bead flow cytometry, Alexa488-MEK5 binding to MEKK2 WT; actives lie on both sides; binding response (% of control), % at 10 µM; actives 1.1% (n = 290,000); AID 1531; in the data active = binding response below about 67% or above about 130%
Dynein transport – blocks dynein driven cargo transport along microtubules; 3617.4 mouse cells, GR-EGFP nuclear translocation imaging; test concentration mostly 20 µM; stimulated with dexamethasone, 1 µM; stronger effect = lower value; z-score, hits read low; actives 0.47% (n = 220,000); AID 1381;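 active = plate z-score of nuclear minus cytoplasmic receptor signal below a set negative limit, without overly bright fluorescence or cell loss, cut at about -3.5 in these data, passing the limit was not always enough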;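 also: z-score of nuclear minus cytoplasmic ring GR-EGFP intensity difference per well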
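medium = tetracycline-free induction medium containing charcoal-stripped FBS | also added = 1.0 µM final dexamethasone stimulus | schedule = 48 h induction, 1 h compound, 30 min dex at 37 °C | technique = fixed, Hoechst-stained cells imaged at 10x for EGFP | measure = GR-EGFP nuclear translocation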
ATG4B inhibitor – inhibitors of human ATG4B cysteine protease. actives 0.51% (n = 340,000). Q9Y4P1. AID 504462. inhibition, % at 8.33 µM. ATG4B cleavage of LC3-PLA2, NBD-HPC fluorescence, 1 h; in the data active = inhibition above about 40%
MEKK2 mut-MEK5 – signal of MEK5 binding to mutant human MEKK2 PB1 domain. percent response, % at 10 µM. bead flow cytometry, Alexa488-MEK5 binding to MEKK2 mutant. actives 0.35% (n = 290,000); in the data active = percent response above about 24%, passing the limit was not always enough
MEKK3 PB1 HTS – MEKK3-MEK5 PB1 interaction, increase or decrease; Q99759; bead-based flow cytometry, Alexa488-MEK5 binding to MEKK3; actives lie on both sides; 0 = blocked by unlabeled MEK5, 100 = vehicle; binding response (% of control), % at 10 µM; actives 1.4% (n = 290,000); AID 1529;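 active = binding response more than 3 SD above or below the average of its plate-row segment, actives on both sides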;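 also: Alexa488 bead fluorescence after subtracting the streptavidin-only scavenger bead signal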
Target sequence (Q99759 whole entry, looked up): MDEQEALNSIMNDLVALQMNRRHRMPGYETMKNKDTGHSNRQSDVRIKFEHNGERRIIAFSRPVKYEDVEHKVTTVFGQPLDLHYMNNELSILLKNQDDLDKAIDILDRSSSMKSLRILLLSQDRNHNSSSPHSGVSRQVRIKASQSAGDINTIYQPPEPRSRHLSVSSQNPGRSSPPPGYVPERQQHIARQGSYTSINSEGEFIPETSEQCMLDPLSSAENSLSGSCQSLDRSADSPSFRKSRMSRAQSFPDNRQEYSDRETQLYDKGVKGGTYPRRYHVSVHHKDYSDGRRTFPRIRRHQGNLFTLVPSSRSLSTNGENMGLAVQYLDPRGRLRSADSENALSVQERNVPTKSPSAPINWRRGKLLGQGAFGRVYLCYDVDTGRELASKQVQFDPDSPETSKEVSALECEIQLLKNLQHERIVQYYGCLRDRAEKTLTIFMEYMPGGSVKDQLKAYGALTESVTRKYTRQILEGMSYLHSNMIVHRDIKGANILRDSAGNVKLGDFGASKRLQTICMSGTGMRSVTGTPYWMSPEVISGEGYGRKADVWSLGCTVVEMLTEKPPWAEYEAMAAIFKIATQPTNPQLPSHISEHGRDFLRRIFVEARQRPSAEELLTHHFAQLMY
MEKK2wt confirm – raises or lowers MEK5 binding to wildtype human MEKK2, retest | shares compounds with MEKK3 PB1 HTS | actives 2.4% (n = 5,900) | bead flow cytometry, Alexa488-MEK5 binding to MEKK2 WT; actives lie on both sides | binding response (% of control), % at 10 µM; in the data active = binding response below about 16% or above about 210%; inactive = in between
MEKK2mut-MEK5 – signal of MEK5 binding to mutant human MEKK2, retest; actives 2% (n = 5,900); bead flow cytometry, Alexa488-MEK5 binding to MEKK2 mutant; AID 1893; shares compounds with MEKK3 PB1 HTS; percent response, % at 10 µM; in the data active = percent response mostly above about 71%, no sharp cut-off; inactive = mostly below about 38%;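 also: higher means compound restores mutant binding toward wildtype level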
MEKK3-MEK5 inh – MEKK3-MEK5 PB1 inhibition, single concentration confirmation | shares compounds with MEKK3 PB1 HTS | bead flow cytometry, Alexa488-MEK5 binding to MEKK3; stronger effect = lower value | binding response (% of control), % at 10 µM | actives 1.8% (n = 5,900);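 active = binding response below 72% of control, or above a set upper limit, though filed actives all read lower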;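 also: 100% = DMSO only wells and 0% = binding blocked by excess unlabeled MEK5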
Numbers without * were called inactive; [ ] = dose if it differs, or a comment.

`O=C1c2cccnc2C(Nc2ccc(Cl)cc2)N1Cc1cccs1` (stereo unspecified) gave Beta2AR agonist -2, MEKK2 WT-MEK5 54*[inhibitor], Dynein transport 0.35, ATG4B inhibitor -10, MEKK2 mut-MEK5 -16, MEKK3 PB1 HTS 75*[inhibitor], MEKK2wt confirm 108, MEKK2mut-MEK5 7 and MEKK3-MEK5 inh 104.
For CC(C)N1CCN(C(=O)C2CCC(=O)N(CCc3cccc(F)c3)C2)CC1 (stereo unspecified) the results were Beta2AR agonist 2, MEKK2 WT-MEK5 97, ATG4B inhibitor -2, MEKK2 mut-MEK5 1 and MEKK3 PB1 HTS 100.
Screening COc1ccc(/C=C2/SC(=S)N(CCCC(=O)Nc3ccccc3C(=O)O)C2=O)cc1 returned Beta2AR agonist 5, MEKK2 WT-MEK5 103, ATG4B inhibitor 7, MEKK2 mut-MEK5 9 and MEKK3 PB1 HTS 104.
For COc1ccc2c(c1)c(C(=O)N/N=C/c1ccc(OC)c(OC)c1)c(C)n2C the results were Beta2AR agonist -12, MEKK2 WT-MEK5 108, Dynein transport 0.075, ATG4B inhibitor -4, MEKK2 mut-MEK5 0, MEKK3 PB1 HTS 152*, MEKK2wt confirm 97, MEKK2mut-MEK5 -8 and MEKK3-MEK5 inh 97.
Screening Cc1cccc(C)c1NC(=O)C1(N(Cc2ccco2)C(=O)CC2NC(=O)NC2=O)CCCC1 (stereo unspecified) returned Beta2AR agonist -5, MEKK2 WT-MEK5 3.0*[inhibitor], Dynein transport -0.48, ATG4B inhibitor -12, MEKK2 mut-MEK5 -16, MEKK3 PB1 HTS 3.0*[inhibitor], MEKK2wt confirm 104, MEKK2mut-MEK5 6 and MEKK3-MEK5 inh 109.
For Cc1ccc(N(C(=O)Cn2nnc3ccccc32)C(C(=O)NCc2ccccc2)c2ccccn2)cc1 (stereo unspecified) the results were Beta2AR agonist 0, MEKK2 WT-MEK5 107, Dynein transport -0.07, ATG4B inhibitor -10, MEKK2 mut-MEK5 1, MEKK3 PB1 HTS 128*, MEKK2wt confirm 103, MEKK2mut-MEK5 6 and MEKK3-MEK5 inh 104.
COc1ccccc1C1c2ccc3ccccc3c2Oc2ncn(CCCO)c(=N)c21 (stereo unspecified) was read as Beta2AR agonist 23, MEKK2 WT-MEK5 121, ATG4B inhibitor -2, MEKK2 mut-MEK5 6 and MEKK3 PB1 HTS 100.
COc1ccc(CNCCc2ccc(Cl)cc2)cc1OCc1ccccc1 was read as Beta2AR agonist 4, MEKK2 WT-MEK5 2.0*[inhibitor], Dynein transport -0.63, ATG4B inhibitor 7, MEKK2 mut-MEK5 -83, MEKK3 PB1 HTS 2.0*[inhibitor], MEKK2wt confirm 145, MEKK2mut-MEK5 23 and MEKK3-MEK5 inh 108.
Screening CCC(C(=O)N1CCN(S(=O)(=O)c2ccc(F)cc2)CC1)c1ccccc1 (stereo unspecified) returned Beta2AR agonist 2 and ATG4B inhibitor 6.
`C=CCNc1nc(Nc2ccc(-c3nc4ccccc4o3)cc2)nc(N2CCOCC2)n1` gave Beta2AR agonist 1, MEKK2 WT-MEK5 101, Dynein transport -0.017, ATG4B inhibitor 19, MEKK2 mut-MEK5 6 and MEKK3 PB1 HTS 108.
`S=C(Nc1ccccc1)Nc1cc(Cl)ccc1Oc1ccccc1` gave Beta2AR agonist -2, MEKK2 WT-MEK5 120, Dynein transport -1.5, ATG4B inhibitor 13, MEKK2 mut-MEK5 7, MEKK3 PB1 HTS 123*, MEKK2wt confirm 97, MEKK2mut-MEK5 -4 and MEKK3-MEK5 inh 97.
Screening COc1cc(CNCCO)cc(Cl)c1OCc1ccc(Cl)cc1Cl returned Beta2AR agonist 20, MEKK2 WT-MEK5 161*, Dynein transport 7.2, ATG4B inhibitor 6, MEKK2 mut-MEK5 25, MEKK3 PB1 HTS 106, MEKK2wt confirm 160, MEKK2mut-MEK5 27 and MEKK3-MEK5 inh 108.
For Cc1cccc(C(=O)N[C@H](C(=O)Nc2nc3ccccc3[nH]2)C(C)C)c1 the results were Beta2AR agonist 26, MEKK2 WT-MEK5 120, Dynein transport -0.3, ATG4B inhibitor 10, MEKK2 mut-MEK5 5, MEKK3 PB1 HTS 132*, MEKK2wt confirm 99, MEKK2mut-MEK5 -5 and MEKK3-MEK5 inh 102.
For Cc1cccnc1NC(=O)CSc1nnc(CNC(=O)c2cccc([N+](=O)[O-])c2)n1C the results were Beta2AR agonist 1, MEKK2 WT-MEK5 104, ATG4B inhibitor -5, MEKK2 mut-MEK5 6 and MEKK3 PB1 HTS 104.
Screening COc1ccc(OCC(=O)Nc2ccccc2OC)cc1 returned Beta2AR agonist 12, MEKK2 WT-MEK5 93, Dynein transport -0.66, ATG4B inhibitor -6, MEKK2 mut-MEK5 1 and MEKK3 PB1 HTS 94.
Screening Cc1ccc(NC(=S)NC2CC3CCCC(C2)N3Cc2cccs2)cc1 (stereo unspecified) returned Beta2AR agonist 1, MEKK2 WT-MEK5 106, Dynein transport -0.45, ATG4B inhibitor 5, MEKK2 mut-MEK5 5 and MEKK3 PB1 HTS 97.
Screening CCn1c(SCC(=O)NCC(=O)Nc2ccc(F)cc2)nnc1-c1cccs1 returned Beta2AR agonist -17, MEKK2 WT-MEK5 -4.0*[inhibitor], Dynein transport -0.33, ATG4B inhibitor -2, MEKK2 mut-MEK5 -21, MEKK3 PB1 HTS 0.0*[inhibitor], MEKK2wt confirm 109, MEKK2mut-MEK5 9 and MEKK3-MEK5 inh 105.
`O=[N+]([O-])c1cc(C(F)(F)F)ccc1NCCNC(=S)Nc1ccc(Cl)cc1` gave Beta2AR agonist -2, MEKK2 WT-MEK5 139*, Dynein transport -0.12, ATG4B inhibitor 2, MEKK2 mut-MEK5 19, MEKK3 PB1 HTS 107, MEKK2wt confirm 131, MEKK2mut-MEK5 20 and MEKK3-MEK5 inh 108.
`COc1ccc(-n2c(C)cc(=O)[nH]c2=O)cc1` gave Beta2AR agonist 8, MEKK2 WT-MEK5 105, ATG4B inhibitor -2, MEKK2 mut-MEK5 1 and MEKK3 PB1 HTS 104.
Cc1ccc(NS(=O)(=O)c2ccc3[nH]c(=O)[nH]c3c2)cc1 was read as Beta2AR agonist -5, MEKK2 WT-MEK5 101, ATG4B inhibitor 6, MEKK2 mut-MEK5 8 and MEKK3 PB1 HTS 102.
`Cn1cccc1CC(=O)NNC(=O)Nc1ccc(Cl)cc1` gave Beta2AR agonist 2, MEKK2 WT-MEK5 101, Dynein transport -0.53, ATG4B inhibitor -2, MEKK2 mut-MEK5 1 and MEKK3 PB1 HTS 100.
Screening CCCSc1ncnc2[nH]ncc12 returned Beta2AR agonist 0 and ATG4B inhibitor 3.
